Measurements as given in ChEMBL document CHEMBL5705888, “Substrate specificity and inhibitors of LRRK2, a protein kinase mutated in Parkinson's disease” (Biochem J, 2009).
The source made the active and inactive calls. The rule behind the calls is not given here.

What was measured:
[1] = target: T1, Dual specificity tyrosine-phosphorylation-regulated kinase 3 (Homo sapiens) (UniProt O43781); experiment: Inhibition of DYRK3 (unknown origin) at 1 uM incubated for 30 mins in presence of [gamma-33P]ATP by multidrop micro reagent based assay relative to control; values are per cent of control
T1 sequence (whole entry): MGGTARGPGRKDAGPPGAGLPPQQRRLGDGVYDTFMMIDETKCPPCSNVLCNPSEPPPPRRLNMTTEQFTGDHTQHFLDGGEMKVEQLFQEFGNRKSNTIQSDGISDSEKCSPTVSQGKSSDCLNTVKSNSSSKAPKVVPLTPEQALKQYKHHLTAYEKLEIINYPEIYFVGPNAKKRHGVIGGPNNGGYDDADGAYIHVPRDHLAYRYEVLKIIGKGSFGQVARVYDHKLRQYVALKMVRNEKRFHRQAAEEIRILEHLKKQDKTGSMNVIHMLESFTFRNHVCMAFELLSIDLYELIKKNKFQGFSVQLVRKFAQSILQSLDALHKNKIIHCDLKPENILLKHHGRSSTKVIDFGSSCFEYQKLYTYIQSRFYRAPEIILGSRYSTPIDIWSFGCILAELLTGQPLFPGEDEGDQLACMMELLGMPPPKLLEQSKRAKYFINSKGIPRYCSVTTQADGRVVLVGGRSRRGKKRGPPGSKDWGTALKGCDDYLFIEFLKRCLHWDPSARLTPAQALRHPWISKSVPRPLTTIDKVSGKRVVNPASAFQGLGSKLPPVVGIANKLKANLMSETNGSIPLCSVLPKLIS

[2] = target: Leucine-rich repeat serine/threonine-protein kinase 2 (Mus musculus) (UniProt Q5S006); experiment: Inhibition of LRRK2 in mouse Swiss-3T3 cells at 2 uM using Nictide as substrate by immunoblot analysis; format: cell-based
[3] = target: Ephrin type-A receptor 2 (Homo sapiens) (UniProt P29317); experiment: Inhibition of EPH A2 (unknown origin) at 10 uM incubated for 30 mins in presence of [gamma-33P]ATP by multidrop micro reagent based assay relative to control; values are per cent of control
[4] = target: Aurora kinase B (Homo sapiens) (UniProt Q96GD4); experiment: Inhibition of Aurora B kinase (unknown origin) at 10 uM incubated for 30 mins in presence of [gamma-33P]ATP by multidrop micro reagent based assay relative to control; values are per cent of control
Aurora kinase B (Homo sapiens), sequence (Q96GD4 whole entry): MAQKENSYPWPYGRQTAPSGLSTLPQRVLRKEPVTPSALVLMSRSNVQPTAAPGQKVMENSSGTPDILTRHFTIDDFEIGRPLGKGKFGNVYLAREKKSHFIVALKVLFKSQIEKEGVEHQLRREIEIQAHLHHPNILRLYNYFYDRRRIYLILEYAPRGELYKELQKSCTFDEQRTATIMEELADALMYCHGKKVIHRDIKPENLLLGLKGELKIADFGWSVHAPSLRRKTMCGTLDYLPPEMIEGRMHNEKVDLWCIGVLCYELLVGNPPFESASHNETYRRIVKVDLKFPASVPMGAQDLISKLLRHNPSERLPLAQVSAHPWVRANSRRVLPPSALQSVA

[5] = target: T2, Dual specificity protein kinase TTK (Homo sapiens) (UniProt P33981); experiment: Inhibition of TTK (unknown origin) at 10 uM incubated for 30 mins in presence of [gamma-33P]ATP by multidrop micro reagent based assay relative to control
T2 sequence (whole entry): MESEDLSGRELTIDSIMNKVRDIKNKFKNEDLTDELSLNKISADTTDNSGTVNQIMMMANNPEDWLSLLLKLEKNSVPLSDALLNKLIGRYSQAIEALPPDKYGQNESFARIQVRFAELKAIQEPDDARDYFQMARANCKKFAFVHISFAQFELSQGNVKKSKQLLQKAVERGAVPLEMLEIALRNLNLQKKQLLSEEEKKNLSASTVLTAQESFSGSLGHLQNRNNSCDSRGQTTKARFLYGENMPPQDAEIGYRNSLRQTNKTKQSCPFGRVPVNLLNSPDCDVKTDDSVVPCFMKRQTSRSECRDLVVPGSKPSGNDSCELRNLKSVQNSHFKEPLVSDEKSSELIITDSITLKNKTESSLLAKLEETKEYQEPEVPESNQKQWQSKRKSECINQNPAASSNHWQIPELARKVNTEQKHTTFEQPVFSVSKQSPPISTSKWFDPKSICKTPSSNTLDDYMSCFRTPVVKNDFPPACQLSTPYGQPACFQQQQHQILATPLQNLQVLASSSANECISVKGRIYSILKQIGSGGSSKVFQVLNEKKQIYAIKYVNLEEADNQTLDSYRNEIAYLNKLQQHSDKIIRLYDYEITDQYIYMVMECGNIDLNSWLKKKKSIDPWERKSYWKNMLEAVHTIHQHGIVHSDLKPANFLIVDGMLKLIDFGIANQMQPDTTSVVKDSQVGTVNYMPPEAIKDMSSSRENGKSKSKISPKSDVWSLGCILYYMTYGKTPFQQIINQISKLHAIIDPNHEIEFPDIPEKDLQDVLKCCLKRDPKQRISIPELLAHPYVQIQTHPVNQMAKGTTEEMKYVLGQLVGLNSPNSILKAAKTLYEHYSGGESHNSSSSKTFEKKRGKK
Method in brief: (§1)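 Single-concentration screen across a panel of 85 protein kinases. Activity is expressed as a percentage of control incubations run without inhibitor.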

[6] = target: Tyrosine-protein kinase Yes (Homo sapiens) (UniProt P07947); experiment: Inhibition of YES1 (unknown origin) at 10 uM incubated for 30 mins in presence of [gamma-33P]ATP by multidrop micro reagent based assay relative to control; values are per cent of control
Tyrosine-protein kinase Yes (Homo sapiens), sequence (P07947 2-543 limits assumed): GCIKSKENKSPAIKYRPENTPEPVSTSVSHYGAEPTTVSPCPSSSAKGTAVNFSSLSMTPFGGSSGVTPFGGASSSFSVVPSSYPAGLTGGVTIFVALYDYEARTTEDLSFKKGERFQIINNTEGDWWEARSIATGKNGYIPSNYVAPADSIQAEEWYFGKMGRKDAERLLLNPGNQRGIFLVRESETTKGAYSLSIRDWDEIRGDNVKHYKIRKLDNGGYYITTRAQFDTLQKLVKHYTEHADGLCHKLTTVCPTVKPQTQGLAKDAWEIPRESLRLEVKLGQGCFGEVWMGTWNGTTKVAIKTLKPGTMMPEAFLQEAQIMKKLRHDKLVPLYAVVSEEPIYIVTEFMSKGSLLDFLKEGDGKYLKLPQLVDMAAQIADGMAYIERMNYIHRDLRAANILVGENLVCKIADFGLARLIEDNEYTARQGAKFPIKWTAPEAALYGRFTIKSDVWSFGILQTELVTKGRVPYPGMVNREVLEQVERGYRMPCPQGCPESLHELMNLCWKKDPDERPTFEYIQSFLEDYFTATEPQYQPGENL

[7] = tested on: Leucine-rich repeat serine/threonine-protein kinase 2 (Homo sapiens), Q5S007 [G2019S]; experiment: Inhibition of LRRK2 G2019S mutant (unknown origin) at 10 uM incubated for 30 mins in presence of [gamma-33P]ATP by multidrop micro reagent based assay relative to control
Leucine-rich repeat serine/threonine-protein kinase 2 (Homo sapiens), Q5S007 [G2019S], sequence (Q5S007 whole entry G2019S): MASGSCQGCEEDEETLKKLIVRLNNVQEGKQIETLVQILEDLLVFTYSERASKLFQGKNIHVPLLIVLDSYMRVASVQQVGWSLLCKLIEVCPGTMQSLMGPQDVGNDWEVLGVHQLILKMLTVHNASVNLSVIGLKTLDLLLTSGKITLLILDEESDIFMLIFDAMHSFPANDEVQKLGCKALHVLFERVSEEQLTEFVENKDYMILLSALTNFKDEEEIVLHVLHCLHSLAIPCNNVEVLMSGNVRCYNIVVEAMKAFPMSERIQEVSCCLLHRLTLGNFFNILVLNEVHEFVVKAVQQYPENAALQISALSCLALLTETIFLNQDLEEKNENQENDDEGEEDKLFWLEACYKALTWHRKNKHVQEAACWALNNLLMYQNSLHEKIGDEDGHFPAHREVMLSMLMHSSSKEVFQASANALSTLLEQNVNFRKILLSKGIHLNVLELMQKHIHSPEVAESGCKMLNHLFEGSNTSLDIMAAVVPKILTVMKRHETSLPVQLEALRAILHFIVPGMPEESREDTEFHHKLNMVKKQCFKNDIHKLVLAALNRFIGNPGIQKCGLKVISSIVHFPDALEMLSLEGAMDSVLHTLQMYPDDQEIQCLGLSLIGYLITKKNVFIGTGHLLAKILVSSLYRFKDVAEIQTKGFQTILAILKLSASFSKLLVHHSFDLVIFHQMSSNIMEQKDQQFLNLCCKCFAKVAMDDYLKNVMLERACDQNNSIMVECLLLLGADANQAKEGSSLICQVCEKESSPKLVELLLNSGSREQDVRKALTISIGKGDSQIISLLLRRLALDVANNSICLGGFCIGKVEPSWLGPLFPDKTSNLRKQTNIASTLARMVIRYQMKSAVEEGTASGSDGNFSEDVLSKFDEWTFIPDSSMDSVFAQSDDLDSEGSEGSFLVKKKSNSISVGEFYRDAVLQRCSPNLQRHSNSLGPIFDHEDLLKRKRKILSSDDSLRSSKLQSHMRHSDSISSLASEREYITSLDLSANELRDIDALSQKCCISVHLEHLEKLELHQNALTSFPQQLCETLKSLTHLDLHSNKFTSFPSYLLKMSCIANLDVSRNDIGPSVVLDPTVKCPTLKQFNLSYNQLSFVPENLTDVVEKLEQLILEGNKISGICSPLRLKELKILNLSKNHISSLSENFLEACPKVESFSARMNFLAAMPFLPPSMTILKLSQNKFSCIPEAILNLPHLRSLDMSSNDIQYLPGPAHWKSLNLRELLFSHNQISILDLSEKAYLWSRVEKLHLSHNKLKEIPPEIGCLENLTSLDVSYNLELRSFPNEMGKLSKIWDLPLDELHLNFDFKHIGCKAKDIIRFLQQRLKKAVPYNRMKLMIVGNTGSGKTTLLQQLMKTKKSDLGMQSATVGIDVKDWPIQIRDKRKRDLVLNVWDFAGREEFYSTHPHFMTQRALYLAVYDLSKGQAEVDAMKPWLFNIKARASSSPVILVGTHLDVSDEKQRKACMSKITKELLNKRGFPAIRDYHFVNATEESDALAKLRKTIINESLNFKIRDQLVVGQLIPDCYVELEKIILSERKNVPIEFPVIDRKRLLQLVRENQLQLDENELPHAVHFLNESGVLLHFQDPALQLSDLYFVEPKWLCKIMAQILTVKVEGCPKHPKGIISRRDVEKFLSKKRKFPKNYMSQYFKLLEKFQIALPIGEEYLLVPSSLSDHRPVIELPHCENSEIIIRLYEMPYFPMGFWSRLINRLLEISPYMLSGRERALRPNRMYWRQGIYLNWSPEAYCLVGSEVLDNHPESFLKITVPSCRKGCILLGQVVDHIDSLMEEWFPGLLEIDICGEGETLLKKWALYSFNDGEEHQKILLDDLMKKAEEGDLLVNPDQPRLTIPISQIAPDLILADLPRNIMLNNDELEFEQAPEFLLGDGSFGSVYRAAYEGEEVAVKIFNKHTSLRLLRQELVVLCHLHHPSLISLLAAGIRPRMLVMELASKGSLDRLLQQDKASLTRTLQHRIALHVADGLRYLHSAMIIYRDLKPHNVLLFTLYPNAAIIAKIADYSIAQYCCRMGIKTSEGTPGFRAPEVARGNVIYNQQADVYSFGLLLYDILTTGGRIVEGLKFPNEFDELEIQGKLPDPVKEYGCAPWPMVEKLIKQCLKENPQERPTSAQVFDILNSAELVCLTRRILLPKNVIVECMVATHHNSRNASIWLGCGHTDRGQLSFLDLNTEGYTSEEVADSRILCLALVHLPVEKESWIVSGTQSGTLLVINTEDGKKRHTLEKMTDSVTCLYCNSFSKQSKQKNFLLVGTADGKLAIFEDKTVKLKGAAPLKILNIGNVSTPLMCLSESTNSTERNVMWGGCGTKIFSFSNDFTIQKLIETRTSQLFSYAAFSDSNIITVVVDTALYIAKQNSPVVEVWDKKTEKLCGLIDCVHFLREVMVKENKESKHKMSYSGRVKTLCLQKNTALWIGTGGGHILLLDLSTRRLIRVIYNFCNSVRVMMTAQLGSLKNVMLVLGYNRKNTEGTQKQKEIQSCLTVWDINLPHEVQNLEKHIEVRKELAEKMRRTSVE

[8] = target: Ribosomal protein S6 kinase alpha-5 (Homo sapiens) (UniProt O75582); experiment: Inhibition of MSK1 (unknown origin) at 10 uM incubated for 30 mins in presence of [gamma-33P]ATP by multidrop micro reagent based assay relative to control
Ribosomal protein S6 kinase alpha-5 (Homo sapiens), sequence (O75582 whole entry, looked up): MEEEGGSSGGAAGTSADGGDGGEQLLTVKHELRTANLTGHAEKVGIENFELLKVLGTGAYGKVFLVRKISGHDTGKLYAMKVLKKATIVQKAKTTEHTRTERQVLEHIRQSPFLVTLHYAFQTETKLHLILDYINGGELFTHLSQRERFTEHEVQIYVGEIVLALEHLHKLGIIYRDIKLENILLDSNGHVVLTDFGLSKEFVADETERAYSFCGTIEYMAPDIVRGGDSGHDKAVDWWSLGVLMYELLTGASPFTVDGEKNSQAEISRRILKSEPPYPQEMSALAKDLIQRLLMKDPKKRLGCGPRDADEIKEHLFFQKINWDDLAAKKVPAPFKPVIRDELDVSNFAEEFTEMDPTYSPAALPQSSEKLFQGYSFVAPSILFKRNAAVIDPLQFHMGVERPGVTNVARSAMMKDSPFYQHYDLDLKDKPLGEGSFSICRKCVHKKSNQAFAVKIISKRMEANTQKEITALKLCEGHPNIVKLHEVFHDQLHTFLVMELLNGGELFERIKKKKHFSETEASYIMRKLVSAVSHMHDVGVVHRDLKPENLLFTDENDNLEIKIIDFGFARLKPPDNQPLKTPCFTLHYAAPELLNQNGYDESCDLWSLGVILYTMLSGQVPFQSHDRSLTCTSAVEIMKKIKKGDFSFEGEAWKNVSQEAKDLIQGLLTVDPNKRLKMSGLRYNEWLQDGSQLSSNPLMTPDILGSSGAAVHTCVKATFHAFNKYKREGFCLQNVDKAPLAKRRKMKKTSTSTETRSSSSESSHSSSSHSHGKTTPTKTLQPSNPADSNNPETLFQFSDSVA
Method in brief: as §1

[9] = target: T3, Serine/threonine-protein kinase Nek2 (Homo sapiens) (UniProt P51955); experiment: Inhibition of NEK2a (unknown origin) at 10 uM incubated for 30 mins in presence of [gamma-33P]ATP by multidrop micro reagent based assay relative to control; values are per cent of control
T3 sequence (whole entry): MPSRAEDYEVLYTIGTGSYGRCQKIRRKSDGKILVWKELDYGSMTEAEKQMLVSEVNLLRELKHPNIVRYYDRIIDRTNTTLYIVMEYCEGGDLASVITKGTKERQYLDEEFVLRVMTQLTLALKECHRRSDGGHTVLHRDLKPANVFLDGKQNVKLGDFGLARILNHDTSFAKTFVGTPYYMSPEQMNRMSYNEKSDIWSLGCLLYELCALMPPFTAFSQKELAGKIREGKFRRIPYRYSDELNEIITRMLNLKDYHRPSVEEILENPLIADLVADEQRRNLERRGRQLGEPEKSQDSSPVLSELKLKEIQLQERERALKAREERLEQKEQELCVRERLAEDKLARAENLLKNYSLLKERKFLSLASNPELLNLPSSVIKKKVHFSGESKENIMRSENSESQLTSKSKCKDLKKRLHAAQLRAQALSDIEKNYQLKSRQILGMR

[10] = target: Serine/threonine-protein kinase pim-2 (Homo sapiens) (UniProt Q9P1W9); experiment: Inhibition of PIM2 (unknown origin) at 10 uM incubated for 30 mins in presence of [gamma-33P]ATP by multidrop micro reagent based assay relative to control; values are per cent of control
Serine/threonine-protein kinase pim-2 (Homo sapiens), sequence (Q9P1W9 whole entry, looked up): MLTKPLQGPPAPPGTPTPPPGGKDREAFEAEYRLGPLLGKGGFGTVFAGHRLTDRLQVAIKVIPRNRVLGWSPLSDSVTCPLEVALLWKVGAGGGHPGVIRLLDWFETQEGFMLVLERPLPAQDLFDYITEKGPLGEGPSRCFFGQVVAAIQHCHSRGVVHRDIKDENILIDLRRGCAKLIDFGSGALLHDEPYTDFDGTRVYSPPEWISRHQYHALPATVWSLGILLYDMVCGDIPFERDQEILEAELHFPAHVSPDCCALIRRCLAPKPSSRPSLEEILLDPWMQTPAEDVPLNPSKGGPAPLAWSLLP

Compound | residual activity [1] | residual activity [4] | inhibition [5] | residual activity [6] | inhibition [7] | residual activity [10] | other results
CC1=C(C(=O)Nc2cc3cn[nH]c3cc2F)C(c2ccc(C(F)(F)F)cc2)CC(=O)N1 (stereo unspecified) | 94% |  |  |  |  |  | 
Cc1cncc2cccc(S(=O)(=O)N3CCCNC[C@@H]3C)c12 |  |  |  |  |  |  | inhibition [2]: Active
C[C@@H](N)[C@H]1CC[C@H](C(=O)Nc2ccncc2)CC1 |  | 79% | 73% | 96% | 11% | 102% | residual activity [3]: 106%; inhibition [8]: 41%; residual activity [9]: 104%
O=S(=O)(c1cccc2cnccc12)N1CCCNCC1 [FASUDIL] |  | 51% | 73% | 136% | 67% | 111% | 
CCn1c(-c2nonc2N)nc2cnc(Oc3cccc(NC(=O)c4ccc(OCCN5CCOCC5)cc4)c3)cc21 [GSK-269962A] | 77% |  |  |  |  |  | 
